Results taken from ChEMBL document CHEMBL1124311, “Synthesis and antiallergy activity of 4-(diarylhydroxymethyl)-1-[3-(aryloxy)propyl]piperidines and structurally related compounds” (J Med Chem, 1989).
pIC50: −log10 of the molar value. Active and inactive are the calls of the source. The calls are words filed in the database; no cut-off is given here.

Legend:
Rattus norvegicus [1] = experiment: Oral antiallergy activity in the passive foot anaphylaxis (PFA) model of rat, at a dose of 10 (mg/kg); Activity equal to positive control group; assay type: functional, organism-based
Rattus norvegicus [2] = organism: Rattus norvegicus; experiment: Oral antiallergy activity in the passive foot anaphylaxis (PFA) model of rat, at a dose of 3.16; Activity equal to positive control group; assay type: functional, organism-based
Rattus norvegicus [3] = experiment: Oral antiallergy activity in the passive foot anaphylaxis (PFA) model of rat, at a dose of 1.0 (mg/kg); not significantly different from negative control group; assay type: functional, organism-based
Cavia porcellus [4] = organism: Cavia porcellus; experiment: Oral antiallergy activity in the guinea pig anaphylaxis (GPA) model of, at a pretreatment time of 5 h; assay type: functional; conditions: read-out: PD50
Outline: (§1)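 Fasted, sensitized Dunkin-Hartley guinea pigs, randomized into control (N = 8) and test (N = 4) groups, dosed by gavage at 10 mL/kg in 0.5% Tween 80 in water; theophylline 100 mg/kg po as reference. At the stated pretreatment time, each animal was exposed to aerosolized 1% (w/v) egg albumin at 10 L air/min for up to 5 min. Protection meant no collapse within 5 min. PD50 was calculated by Litchfield–Wilcoxon.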

Cavia porcellus [5] = organism: Cavia porcellus; experiment: Oral antiallergy activity in the guinea pig anaphylaxis (GPA) model, at a pretreatment time of 24 h; assay type: functional; conditions: read-out: PD50; outline: as §1
Histamine H1 receptor [6] = molecular target: T1, Histamine H1 receptor (Cavia porcellus, UniProt P31389); experiment: Inhibitory activity against Tritiated [3H]- mepyramine binding to histamine H1 receptor in guinea pig cerebral cortex; assay type: tissue-based
Outline: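 Guinea pig (Dunkin-Hartley) cerebral cortex homogenized in cold 50 mM Na-K phosphate pH 7.5, centrifuged at 48000g three times, resuspended 30 mL buffer/g tissue. Six concentrations (1e-5 to 1e-10 M) run in triplicate. IC50 derived by regression of logit % control binding vs log concentration.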

Rattus norvegicus [7] = experiment: Oral antiallergy activity in the passive foot anaphylaxis (PFA) model of rat, at a dose of 10 (mg/kg); Activity greater than positive control group; assay type: functional, organism-based
Rattus norvegicus [8] = experiment: Oral antiallergy activity in the passive foot anaphylaxis (PFA) model of rat, at a dose of 3.16 (mg/kg); Activity equal to positive control group; assay type: functional, organism-based
Cavia porcellus [9] = organism: Cavia porcellus; experiment: Oral antiallergy activity in the guinea pig anaphylaxis (GPA) model, at a pretreatment time of 1 h; assay type: functional; conditions: read-out: PD50; outline: as §1
Rattus norvegicus [10] = experiment: Oral antiallergy activity in the passive foot anaphylaxis (PFA) model of rat, at a dose of 10 (mg/kg); Not significantly different from negative control group; assay type: functional, organism-based
Cavia porcellus [11] = organism: Cavia porcellus; experiment: Oral antiallergy activity in the guinea pig anaphylaxis (GPA) model of, at a pretreatment time of 6 h; assay type: functional; conditions: read-out: PD50; outline: as §1
Rattus norvegicus [12] = experiment: Oral antiallergy activity in the passive foot anaphylaxis (PFA) model of rat, at a dose of 10 (mg/kg); not significantly different from negative control group; assay type: functional, organism-based
Rattus norvegicus [13] = experiment: Oral antiallergy activity in the passive foot anaphylaxis (PFA) model of rat, at a dose of 1.0 (mg/kg);not significantly different from negative control group; assay type: functional, organism-based
Rattus norvegicus [14] = experiment: Oral antiallergy activity in the passive foot anaphylaxis (PFA) model of rat, at a dose of 3.16 (mg/kg); Activity between positive and negative control groups; assay type: functional, organism-based
Rattus norvegicus [15] = experiment: Oral antiallergy activity in the passive foot anaphylaxis (PFA) model of rat, at a dose of 3.16 (mg/kg); - indicates not significantly different from negative control group.; assay type: functional, organism-based
Rattus norvegicus [16] = experiment: Oral antiallergy activity in the passive foot anaphylaxis (PFA) model of rat, at a dose of 1.0 (mg/kg); assay type: functional, organism-based
Rattus norvegicus [17] = experiment: Oral antiallergy activity in the passive foot anaphylaxis (PFA) model of rat, at a dose of 0.5 (mg/kg); Activity between positive and negative control groups; assay type: functional, organism-based
Rattus norvegicus [18] = experiment: Oral antiallergy activity in the passive foot anaphylaxis (PFA) model of rat, at a dose of 1.0 (mg/kg); Activity between positive and negative control groups; assay type: functional, organism-based
Rattus norvegicus [19] = experiment: Oral antiallergy activity in the passive foot anaphylaxis (PFA) model of rat, at a dose of 0.5 (mg/kg); not significantly different from negative control group; assay type: functional, organism-based
Rattus norvegicus [20] = experiment: Oral antiallergy activity in the passive foot anaphylaxis (PFA) model of rat, at a dose of 3.16 (mg/kg); Activity greater than positive control group; assay type: functional, organism-based
Cavia porcellus [21] = organism: Cavia porcellus; experiment: Oal antiallergy activity in the guinea pig anaphylaxis (GPA) model of, at a pretreatment time of 5 h; assay type: functional; conditions: read-out: PD50; outline: as §1
Histamine H1 receptor [22] = molecular target: T1, Histamine H1 receptor; experiment: Inhibitory activity against Tritiated [3H]- mepyramine binding to Histamine H1 receptor in guinea pig cerebral cortex; assay type: tissue-based
Outline: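 Guinea pig (Dunkin-Hartley) cerebral cortex homogenised in cold 50 mM Na-K phosphate pH 7.5, washed by repeated 48000g spins, membranes resuspended at 30 mL buffer/g wet tissue. Incubated with 1.5 nM (final) [3H]mepyramine for 20 min at 25 °C. Stopped by cold-buffer washing and GF/B filtration, then scintillation counting. Six concentrations (1e-5 to 1e-10 M) in triplicate. IC50 from regression of logit % control binding vs log concentration.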

Cavia porcellus [23] = organism: Cavia porcellus; experiment: Oal antiallergy activity in the guinea pig anaphylaxis (GPA) model, at a pretreatment time of 24 h; assay type: functional; conditions: read-out: PD50; outline: as §1

T1 sequence (P31389 whole entry): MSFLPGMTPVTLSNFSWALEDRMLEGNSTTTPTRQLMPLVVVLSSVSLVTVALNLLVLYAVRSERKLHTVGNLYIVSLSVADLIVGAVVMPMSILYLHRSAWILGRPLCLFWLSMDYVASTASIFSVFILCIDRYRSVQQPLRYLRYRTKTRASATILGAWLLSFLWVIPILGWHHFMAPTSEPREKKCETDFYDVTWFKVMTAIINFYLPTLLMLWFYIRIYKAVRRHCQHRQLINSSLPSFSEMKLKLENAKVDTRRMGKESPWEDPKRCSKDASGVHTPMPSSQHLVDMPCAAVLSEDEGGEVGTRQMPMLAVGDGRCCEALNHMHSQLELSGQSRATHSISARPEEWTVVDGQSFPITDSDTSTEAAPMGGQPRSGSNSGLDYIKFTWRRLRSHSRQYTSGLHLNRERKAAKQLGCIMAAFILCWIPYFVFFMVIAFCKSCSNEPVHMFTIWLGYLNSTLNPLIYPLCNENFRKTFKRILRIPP

Structure (SMILES): Cc1ccc(OCCCN2CCC(C(O)(c3ccc(F)cc3)c3ccc(F)cc3)CC2)cc1
- PFA (Rattus norvegicus [1]): Activity equal to positive control group
- PFA (Rattus norvegicus [2]): Activity equal to positive control group
- PFA (Rattus norvegicus [3]): Activity equal to positive control group

Structure (SMILES): COc1cc(C(C)=O)ccc1OCCCN1CCC(C(O)(c2ccc(F)cc2)c2ccc(F)cc2)CC1
- ED50 (Cavia porcellus [4]): 0.18 mg/kg
- ED50 (Cavia porcellus [5]): 0.78 mg/kg
- pIC50 (Histamine H1 receptor [6]): 8.10
- PFA (Rattus norvegicus [7]): Active
- PFA (Rattus norvegicus [3]): inactive
- PFA (Rattus norvegicus [8]): Active
- ED50 (Cavia porcellus [9]): 1.78 mg/kg

Structure (SMILES): COc1cc(C(C)=O)ccc1OCCCN1CCC(C(O)c2ccccc2)CC1 (stereo not given)
- PFA (Rattus norvegicus [10]): Not significantly different from negative control group

Structure (SMILES): COc1cc(C(C)=O)ccc1OCCCN1CCC(C(O)(c2ccccc2)c2ccccc2)CC1
- ED50 (Cavia porcellus [4]): 0.35 mg/kg
- ED50 (Cavia porcellus [5]): 1.4 mg/kg
- pIC50 (Histamine H1 receptor [6]): 7.38
- PFA (Rattus norvegicus [7]): Active
- PFA (Rattus norvegicus [3]): inactive
- PFA (Rattus norvegicus [8]): Active
- ED50 (Cavia porcellus [9]): 0.57 mg/kg

Structure (SMILES): CC(C)(C)c1ccc(C(O)CCCN2CCC(C(O)(c3ccccc3)c3ccccc3)CC2)cc1 (stereo not given) [TERFENADINE]
- ED50 (Cavia porcellus [11]): 3.2 mg/kg
- PFA (Rattus norvegicus [12]): inactive
- ED50 (Cavia porcellus [9]): 1 mg/kg

Structure (SMILES): CS(=O)(=O)Nc1ccc(OCCCN2CCC(C(O)(c3ccc(F)cc3)c3ccc(F)cc3)CC2)cc1
- PFA (Rattus norvegicus [13]): Activity between positive and negative control groups
- PFA (Rattus norvegicus [14]): Activity between positive and negative control groups
- PFA (Rattus norvegicus [7]): Activity between positive and negative control groups

Structure (SMILES): OC(c1ccc(F)cc1)(c1ccc(F)cc1)C1CCN(CCCCc2ccccc2)CC1
- PFA (Rattus norvegicus [15]): Not significantly different from negative control group

Structure (SMILES): O=C(O)c1ccc(OCCCN2CCC(C(O)(c3ccc(F)cc3)c3ccc(F)cc3)CC2)cc1
- PFA (Rattus norvegicus [16]): Activity between positive and negative control groups
- PFA (Rattus norvegicus [14]): Activity between positive and negative control groups
- PFA (Rattus norvegicus [17]): Activity between positive and negative control groups

Structure (SMILES): COC(=O)c1ccc(OCCCN2CCC(C(O)(c3ccc(F)cc3)c3ccc(F)cc3)CC2)cc1
- ED50 (Cavia porcellus [4]): 0.32 mg/kg
- ED50 (Cavia porcellus [5]): 2.04 mg/kg
- PFA (Rattus norvegicus [18]): Weak activity
- pIC50 (Histamine H1 receptor [6]): 7.20
- PFA (Rattus norvegicus [19]): inactive
- PFA (Rattus norvegicus [20]): Active
- ED50 (Cavia porcellus [9]): 0.72 mg/kg

Structure (SMILES): CCOC(=O)c1ccc(OCCCN2CCC(C(O)(c3ccc(F)cc3)c3ccc(F)cc3)CC2)cc1.Cl
- ED50 (Cavia porcellus [4]): 0.44 mg/kg
- ED50 (Cavia porcellus [5]): 0.37 mg/kg
- PFA (Rattus norvegicus [18]): Weak activity
- pIC50 (Histamine H1 receptor [6]): 6.02
- PFA (Rattus norvegicus [20]): Active
- PFA (Rattus norvegicus [17]): Weak activity
- ED50 (Cavia porcellus [9]): 1 mg/kg

Structure (SMILES): O=c1[nH]c2ccccc2n1CCCN1CCN(C(c2ccccc2)c2ccccc2)CC1 [OXATOMIDE]
- ED50 (Cavia porcellus [21]): 1 mg/kg
- pIC50 (Histamine H1 receptor [22]): 8.05
- ED50 (Cavia porcellus [23]): 10 mg/kg
